{"source": "the M2OR odorant receptor database", "conditions_in_all_cases": "stereoisomer not certain", "key": {"OR2C3 (Homo sapiens)": {"target": "T1, OR2C3 (Homo sapiens) (UniProt Q8N628)", "T1 sequence (whole entry)": "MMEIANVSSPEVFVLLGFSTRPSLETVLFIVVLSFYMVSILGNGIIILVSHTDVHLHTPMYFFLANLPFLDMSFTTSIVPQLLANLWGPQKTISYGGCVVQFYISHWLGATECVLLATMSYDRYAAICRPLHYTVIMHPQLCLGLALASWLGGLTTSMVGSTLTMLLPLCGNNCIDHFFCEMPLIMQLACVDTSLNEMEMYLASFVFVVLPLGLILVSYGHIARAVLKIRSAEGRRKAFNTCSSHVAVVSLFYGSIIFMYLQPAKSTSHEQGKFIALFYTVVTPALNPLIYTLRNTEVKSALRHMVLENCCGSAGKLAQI", "how_it_was_run": "(§1)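 Whether a receptor–molecule pair is responsive (active) rests on the original authors' judgment that its measured signal was statistically different from baseline. Pairs without that judgment are non-responsive (inactive). Sources used varied assay methods, commonly transient luciferase assays in mammalian cell lines.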"}, "OR2D2 (Homo sapiens)": {"target": "T2, OR2D2 (Homo sapiens) (UniProt Q9H210)", "T2 sequence (whole entry)": "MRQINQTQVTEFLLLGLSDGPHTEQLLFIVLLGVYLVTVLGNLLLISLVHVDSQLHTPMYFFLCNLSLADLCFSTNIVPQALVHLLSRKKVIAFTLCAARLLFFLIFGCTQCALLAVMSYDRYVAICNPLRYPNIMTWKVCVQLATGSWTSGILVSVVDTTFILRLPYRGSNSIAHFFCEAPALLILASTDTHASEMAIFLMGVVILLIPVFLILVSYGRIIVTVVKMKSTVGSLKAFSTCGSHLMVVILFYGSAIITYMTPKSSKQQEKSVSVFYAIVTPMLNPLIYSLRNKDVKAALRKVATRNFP", "how_it_was_run": "as §1"}, "OR2D3 (Homo sapiens)": {"target": "T3, OR2D3 (Homo sapiens) (UniProt Q8NGH3)", "T3 sequence (whole entry)": "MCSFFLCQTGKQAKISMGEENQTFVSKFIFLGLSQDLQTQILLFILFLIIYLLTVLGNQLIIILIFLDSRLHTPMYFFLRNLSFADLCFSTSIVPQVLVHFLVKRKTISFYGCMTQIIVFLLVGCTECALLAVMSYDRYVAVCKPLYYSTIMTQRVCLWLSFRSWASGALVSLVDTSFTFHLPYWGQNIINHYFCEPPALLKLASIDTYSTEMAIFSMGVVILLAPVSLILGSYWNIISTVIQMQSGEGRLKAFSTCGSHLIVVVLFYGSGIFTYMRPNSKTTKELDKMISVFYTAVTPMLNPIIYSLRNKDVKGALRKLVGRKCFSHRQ", "how_it_was_run": "as §1"}, "OR2C1 [1]": {"tested_on": "T4, OR2C1", "T4 sequence (whole entry)": "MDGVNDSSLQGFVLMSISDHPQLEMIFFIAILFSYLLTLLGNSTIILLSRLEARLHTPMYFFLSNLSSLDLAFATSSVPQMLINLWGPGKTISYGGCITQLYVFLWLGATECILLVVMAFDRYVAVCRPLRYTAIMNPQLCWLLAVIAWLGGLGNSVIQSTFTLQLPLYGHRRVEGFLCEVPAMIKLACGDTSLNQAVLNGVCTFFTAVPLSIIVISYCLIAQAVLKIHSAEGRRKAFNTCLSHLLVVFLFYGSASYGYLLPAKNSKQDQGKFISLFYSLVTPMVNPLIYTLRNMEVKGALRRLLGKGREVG", "how_it_was_run": "as §1"}, "OR2C3 [2]": {"tested_on": "T5, OR2C3", "T5 sequence (whole entry)": "T1 sequence (whole entry) with T20A, P68S, L289V", "how_it_was_run": "as §1"}, "OR2C3 [3]": {"tested_on": "T6, OR2C3", "T6 sequence (whole entry)": "T1 sequence (whole entry) with P68S", "how_it_was_run": "as §1", "remark": "listed apart in the source"}, "OR2D2 S148P I163T M202T": {"tested_on": "T7, OR2D2 S148P I163T M202T", "T7 sequence (whole entry)": "T2 sequence (whole entry) with S148P, I163T, M202T", "how_it_was_run": "as §1"}, "OR2D3 R155W": {"tested_on": "T8, OR2D3 R155W", "T8 sequence (whole entry)": "T3 sequence (whole entry) with R155W", "how_it_was_run": "as §1"}, "OR2C1 [4]": {"tested_on": "OR2C1", "how_it_was_run": "as §1", "remark": "listed apart in the source"}, "OR2C1 [5]": {"tested_on": "OR2C1", "how_it_was_run": "as §1", "remark": "listed apart in the source"}}, "note": "Residue numbers refer to the chain shown, from its start.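 Also: active if original authors judged signal statistically different from baseline.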", "data": [{"smiles": "CC1CCCCCCCCCCCCC(=O)C1", "note": "(stereo not drawn)", "values": [{"measurement": "odorant receptor agonist call", "setting": "OR2C3 (Homo sapiens)", "value": "inactive"}, {"measurement": "odorant receptor agonist call", "setting": "OR2D2 (Homo sapiens)", "value": "inactive"}, {"measurement": "odorant receptor agonist call", "setting": "OR2D3 (Homo sapiens)", "value": "inactive"}]}, {"smiles": "c1coc(CSSCc2ccco2)c1", "values": [{"measurement": "odorant receptor agonist call", "setting": "OR2C1 [1]", "value": "inactive"}]}, {"smiles": "CC1=C(O)C(=O)OC1C", "note": "(stereo not drawn)", "values": [{"measurement": "odorant receptor agonist call", "setting": "OR2C3 [2]", "value": "inactive"}, {"measurement": "odorant receptor agonist call", "setting": "OR2C3 [3]", "value": "inactive"}, {"measurement": "odorant receptor agonist call", "setting": "OR2D2 (Homo sapiens)", "value": "inactive"}, {"measurement": "odorant receptor agonist call", "setting": "OR2D2 S148P I163T M202T", "value": "inactive"}, {"measurement": "odorant receptor agonist call", "setting": "OR2D3 (Homo sapiens)", "value": "inactive"}, {"measurement": "odorant receptor agonist call", "setting": "OR2D3 R155W", "value": "inactive"}]}, {"smiles": "CCCCCCCCS", "values": [{"measurement": "odorant receptor agonist call", "setting": "OR2C1 [4]", "value": "active"}, {"measurement": "odorant receptor agonist call", "setting": "OR2C1 [5]", "value": "active"}, {"measurement": "odorant receptor agonist call", "setting": "OR2C1 [1]", "value": "active"}]}, {"smiles": "CC1=C(O)C(=O)C(C)O1", "note": "(stereo not drawn)", "values": [{"measurement": "odorant receptor agonist call", "setting": "OR2C3 [2]", "value": "inactive"}, {"measurement": "odorant receptor agonist call", "setting": "OR2C3 [3]", "value": "inactive"}, {"measurement": "odorant receptor agonist call", "setting": "OR2D2 (Homo sapiens)", "value": "inactive"}, {"measurement": "odorant receptor agonist call", "setting": "OR2D2 S148P I163T M202T", "value": "inactive"}, {"measurement": "odorant receptor agonist call", "setting": "OR2D3 (Homo sapiens)", "value": "inactive"}, {"measurement": "odorant receptor agonist call", "setting": "OR2D3 R155W", "value": "inactive"}]}, {"smiles": "CCC(S)C(C)CO", "note": "(stereo not drawn)", "values": [{"measurement": "odorant receptor agonist call", "setting": "OR2C3 (Homo sapiens)", "value": "inactive"}, {"measurement": "odorant receptor agonist call", "setting": "OR2D2 (Homo sapiens)", "value": "inactive"}, {"measurement": "odorant receptor agonist call", "setting": "OR2D3 (Homo sapiens)", "value": "inactive"}]}, {"smiles": "Cc1cnc(C)c(C)n1", "values": [{"measurement": "odorant receptor agonist call", "setting": "OR2C3 [2]", "value": "inactive"}, {"measurement": "odorant receptor agonist call", "setting": "OR2C3 [3]", "value": "inactive"}, {"measurement": "odorant receptor agonist call", "setting": "OR2D2 (Homo sapiens)", "value": "inactive"}, {"measurement": "odorant receptor agonist call", "setting": "OR2D2 S148P I163T M202T", "value": "inactive"}, {"measurement": "odorant receptor agonist call", "setting": "OR2D3 (Homo sapiens)", "value": "inactive"}, {"measurement": "odorant receptor agonist call", "setting": "OR2D3 R155W", "value": "inactive"}]}, {"smiles": "CCCCCC(S)C(C)CO", "note": "(stereo not drawn)", "values": [{"measurement": "odorant receptor agonist call", "setting": "OR2C3 (Homo sapiens)", "value": "inactive"}, {"measurement": "odorant receptor agonist call", "setting": "OR2D2 (Homo sapiens)", "value": "inactive"}, {"measurement": "odorant receptor agonist call", "setting": "OR2D3 (Homo sapiens)", "value": "inactive"}]}, {"smiles": "CCCCC(S)C(C)CO", "note": "(stereo not drawn)", "values": [{"measurement": "odorant receptor agonist call", "setting": "OR2C3 (Homo sapiens)", "value": "inactive"}, {"measurement": "odorant receptor agonist call", "setting": "OR2D2 (Homo sapiens)", "value": "inactive"}, {"measurement": "odorant receptor agonist call", "setting": "OR2D3 (Homo sapiens)", "value": "inactive"}]}, {"smiles": "CCCC(S)CCOC(C)=O", "note": "(stereo not drawn)", "values": [{"measurement": "odorant receptor agonist call", "setting": "OR2C3 [2]", "value": "inactive"}, {"measurement": "odorant receptor agonist call", "setting": "OR2C3 [3]", "value": "inactive"}, {"measurement": "odorant receptor agonist call", "setting": "OR2D2 (Homo sapiens)", "value": "inactive"}, {"measurement": "odorant receptor agonist call", "setting": "OR2D2 S148P I163T M202T", "value": "inactive"}, {"measurement": "odorant receptor agonist call", "setting": "OR2D3 (Homo sapiens)", "value": "inactive"}, {"measurement": "odorant receptor agonist call", "setting": "OR2D3 R155W", "value": "inactive"}]}, {"smiles": "CC1=NC(C)C(C)S1", "note": "(stereo not drawn)", "values": [{"measurement": "odorant receptor agonist call", "setting": "OR2C3 [2]", "value": "inactive"}, {"measurement": "odorant receptor agonist call", "setting": "OR2C3 [3]", "value": "inactive"}, {"measurement": "odorant receptor agonist call", "setting": "OR2D2 (Homo sapiens)", "value": "inactive"}, {"measurement": "odorant receptor agonist call", "setting": "OR2D2 S148P I163T M202T", "value": "inactive"}, {"measurement": "odorant receptor agonist call", "setting": "OR2D3 (Homo sapiens)", "value": "inactive"}, {"measurement": "odorant receptor agonist call", "setting": "OR2D3 R155W", "value": "inactive"}]}, {"smiles": "CC(=O)c1c(C)c([N+](=O)[O-])c(C(C)(C)C)c([N+](=O)[O-])c1C", "values": [{"measurement": "odorant receptor agonist call", "setting": "OR2C3 (Homo sapiens)", "value": "inactive"}, {"measurement": "odorant receptor agonist call", "setting": "OR2D2 (Homo sapiens)", "value": "inactive"}, {"measurement": "odorant receptor agonist call", "setting": "OR2D3 (Homo sapiens)", "value": "inactive"}]}, {"smiles": "CCC1OC(=O)C(O)=C1C", "note": "(stereo not drawn)", "values": [{"measurement": "odorant receptor agonist call", "setting": "OR2C3 [2]", "value": "inactive"}, {"measurement": "odorant receptor agonist call", "setting": "OR2C3 [3]", "value": "inactive"}, {"measurement": "odorant receptor agonist call", "setting": "OR2D2 (Homo sapiens)", "value": "inactive"}, {"measurement": "odorant receptor agonist call", "setting": "OR2D2 S148P I163T M202T", "value": "inactive"}, {"measurement": "odorant receptor agonist call", "setting": "OR2D3 (Homo sapiens)", "value": "inactive"}, {"measurement": "odorant receptor agonist call", "setting": "OR2D3 R155W", "value": "inactive"}]}, {"smiles": "O=C([O-])C[SH2+]", "values": [{"measurement": "odorant receptor agonist call", "setting": "OR2C1 [1]", "value": "inactive"}]}, {"smiles": "CC(CO)CS", "note": "(stereo not drawn)", "values": [{"measurement": "odorant receptor agonist call", "setting": "OR2C3 (Homo sapiens)", "value": "inactive"}, {"measurement": "odorant receptor agonist call", "setting": "OR2D2 (Homo sapiens)", "value": "inactive"}, {"measurement": "odorant receptor agonist call", "setting": "OR2D3 (Homo sapiens)", "value": "inactive"}]}, {"smiles": "CCCCCCC=CCCC=O", "values": [{"measurement": "odorant receptor agonist call", "setting": "OR2C3 (Homo sapiens)", "value": "inactive"}, {"measurement": "odorant receptor agonist call", "setting": "OR2D2 (Homo sapiens)", "value": "inactive"}, {"measurement": "odorant receptor agonist call", "setting": "OR2D2 S148P I163T M202T", "value": "inactive"}, {"measurement": "odorant receptor agonist call", "setting": "OR2D3 (Homo sapiens)", "value": "inactive"}, {"measurement": "odorant receptor agonist call", "setting": "OR2D3 R155W", "value": "inactive"}]}, {"smiles": "CCC1OC(C)=C(O)C1=O", "note": "(stereo not drawn)", "values": [{"measurement": "odorant receptor agonist call", "setting": "OR2C3 [2]", "value": "inactive"}, {"measurement": "odorant receptor agonist call", "setting": "OR2C3 [3]", "value": "inactive"}, {"measurement": "odorant receptor agonist call", "setting": "OR2D2 (Homo sapiens)", "value": "inactive"}, {"measurement": "odorant receptor agonist call", "setting": "OR2D2 S148P I163T M202T", "value": "inactive"}, {"measurement": "odorant receptor agonist call", "setting": "OR2D3 (Homo sapiens)", "value": "inactive"}, {"measurement": "odorant receptor agonist call", "setting": "OR2D3 R155W", "value": "inactive"}]}, {"smiles": "CCCCCC(=O)C(C)C(C)=O", "note": "(stereo not drawn)", "values": [{"measurement": "odorant receptor agonist call", "setting": "OR2C3 (Homo sapiens)", "value": "inactive"}, {"measurement": "odorant receptor agonist call", "setting": "OR2D2 (Homo sapiens)", "value": "inactive"}, {"measurement": "odorant receptor agonist call", "setting": "OR2D3 (Homo sapiens)", "value": "inactive"}]}]}
